Reference: ChEMBL document CHEMBL5696442, “Discovery of type II inhibitors of TGFβ-activated kinase 1 (TAK1) and mitogen-activated protein kinase kinase kinase kinase 2 (MAP4K2)” (J Med Chem, 2015)

Tests used:
[1] = molecular target: Cyclin-dependent kinase 8 (Homo sapiens) (UniProt P49336); assay: Inhibition of CDK8 Lys2 labeling site in human A-375 cells at 5 uM by KiNativ Profiling analysis relative to control; type: cell-based
In short: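 Live A375 melanoma cells were treated with compound at 5 or 0.5 μM. The cells were then lysed, and the lysates were labeled with a lysine-reactive ATP or ADP-biotin acyl probe (KiNativ). Inhibition is the compound's protection of each kinase labeling-site peptide from probe labeling, relative to untreated control.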

[2] = Half life in Swiss albino mouse at 1 mg/kg, iv measured upto 24 hrs by LC/MS/MS analysis; type: ADME, organism-based; conditions: in vivo
In short: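 Male Swiss albino mice. […] Blood was taken into K2EDTA from three mice per time point, from 0 to 24 h. Plasma was precipitated with acetonitrile and analysed by LC/MS/MS (LLOQ 1.138 ng/mL).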

[3] = molecular target: p38 delta/gamma (Homo sapiens) (UniProt O15264+P53778); assay: Inhibition of p38delta/gamma Lys2 labeling site in human A-375 cells at 5 uM by KiNativ Profiling analysis relative to control; type: cell-based
[4] = molecular target: Calcium/calmodulin-dependent protein kinase type 1 (Homo sapiens) (UniProt Q14012); assay: Inhibition of CaMK1a Lys1 labeling site in human A-375 cells at 0.05 uM by KiNativ Profiling analysis relative to control; type: cell-based
[5] = AUC last in Swiss albino mouse at 10 mg/kg, po measured upto 24 hrs by LC/MS/MS analysis; type: ADME, organism-based; conditions: in vivo
[6] = molecular target: Tyrosine-protein kinase Lyn (Homo sapiens, UniProt P07948); assay: Inhibition of LYN (unknown origin) Lys1 labeling site by KiNativ Profiling analysis
[7] = molecular target: Serine/threonine-protein kinase Nek7 (Homo sapiens) (UniProt Q8TDX7); assay: Inhibition of NEK7 Lys1 labeling site in human A-375 cells at 5 uM by KiNativ Profiling analysis relative to control; type: cell-based
[8] = molecular target: RAC-gamma serine/threonine-protein kinase (Homo sapiens) (UniProt Q9Y243); assay: Inhibition of AKT3 ATP Loop labeling site in human A-375 cells at 0.5 uM by KiNativ Profiling analysis relative to control; type: cell-based
In short: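 Live A375 melanoma cells were treated with compound at 5 or 0.5 μM, then lysed. The lysates were labeled with a lysine-reactive ATP or ADP-biotin probe. Kinase protection from probe labeling was measured by KiNativ.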

[9] = molecular target: T1, Mixed lineage kinase domain-like protein (Homo sapiens) (UniProt Q8NB16); assay: Inhibition of MLKL Lys1 labeling site in human A-375 cells at 0.05 uM by KiNativ Profiling analysis relative to control; type: cell-based
T1 sequence (whole entry): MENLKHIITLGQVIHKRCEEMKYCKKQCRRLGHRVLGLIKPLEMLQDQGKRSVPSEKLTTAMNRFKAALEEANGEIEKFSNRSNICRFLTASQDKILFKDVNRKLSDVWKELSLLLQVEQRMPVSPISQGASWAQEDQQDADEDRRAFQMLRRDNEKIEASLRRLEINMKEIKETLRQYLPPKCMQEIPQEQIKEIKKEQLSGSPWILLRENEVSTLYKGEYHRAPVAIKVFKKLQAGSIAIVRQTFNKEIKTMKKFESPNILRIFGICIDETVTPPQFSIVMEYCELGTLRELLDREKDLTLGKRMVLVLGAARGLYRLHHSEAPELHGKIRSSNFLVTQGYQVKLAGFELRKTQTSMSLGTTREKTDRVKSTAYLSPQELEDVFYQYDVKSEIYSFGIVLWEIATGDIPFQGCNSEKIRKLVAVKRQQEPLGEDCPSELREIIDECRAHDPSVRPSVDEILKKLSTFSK

[10] = Inhibition of KHS1 Lys1 labeling site in human A-375 cells at 0.05 uM by KiNativ Profiling analysis relative to control; conditions: condition cancer
[11] = molecular target: Dual specificity mitogen-activated protein kinase kinase 2 (Homo sapiens) (UniProt P36507); assay: Inhibition of MAP2K2 Lys1 labeling site in human A-375 cells at 0.5 uM by KiNativ Profiling analysis relative to control; type: cell-based
[12] = molecular target: Mitogen-activated protein kinase 8 (Homo sapiens, UniProt P45983); assay: Inhibition of JNK1 Lys2 labeling site in human A-375 cells at 0.5 uM by KiNativ Profiling analysis relative to control; type: cell-based
[13] = molecular target: T2, Serine/threonine-protein kinase Nek9 (Homo sapiens) (UniProt Q8TD19); assay: Inhibition of NEK9 Lys1 labeling site harbouring TEDDSLVVWKEVDLTR in human A-375 cells at 5 uM by KiNativ Profiling analysis relative to control; type: cell-based
T2 sequence (whole entry): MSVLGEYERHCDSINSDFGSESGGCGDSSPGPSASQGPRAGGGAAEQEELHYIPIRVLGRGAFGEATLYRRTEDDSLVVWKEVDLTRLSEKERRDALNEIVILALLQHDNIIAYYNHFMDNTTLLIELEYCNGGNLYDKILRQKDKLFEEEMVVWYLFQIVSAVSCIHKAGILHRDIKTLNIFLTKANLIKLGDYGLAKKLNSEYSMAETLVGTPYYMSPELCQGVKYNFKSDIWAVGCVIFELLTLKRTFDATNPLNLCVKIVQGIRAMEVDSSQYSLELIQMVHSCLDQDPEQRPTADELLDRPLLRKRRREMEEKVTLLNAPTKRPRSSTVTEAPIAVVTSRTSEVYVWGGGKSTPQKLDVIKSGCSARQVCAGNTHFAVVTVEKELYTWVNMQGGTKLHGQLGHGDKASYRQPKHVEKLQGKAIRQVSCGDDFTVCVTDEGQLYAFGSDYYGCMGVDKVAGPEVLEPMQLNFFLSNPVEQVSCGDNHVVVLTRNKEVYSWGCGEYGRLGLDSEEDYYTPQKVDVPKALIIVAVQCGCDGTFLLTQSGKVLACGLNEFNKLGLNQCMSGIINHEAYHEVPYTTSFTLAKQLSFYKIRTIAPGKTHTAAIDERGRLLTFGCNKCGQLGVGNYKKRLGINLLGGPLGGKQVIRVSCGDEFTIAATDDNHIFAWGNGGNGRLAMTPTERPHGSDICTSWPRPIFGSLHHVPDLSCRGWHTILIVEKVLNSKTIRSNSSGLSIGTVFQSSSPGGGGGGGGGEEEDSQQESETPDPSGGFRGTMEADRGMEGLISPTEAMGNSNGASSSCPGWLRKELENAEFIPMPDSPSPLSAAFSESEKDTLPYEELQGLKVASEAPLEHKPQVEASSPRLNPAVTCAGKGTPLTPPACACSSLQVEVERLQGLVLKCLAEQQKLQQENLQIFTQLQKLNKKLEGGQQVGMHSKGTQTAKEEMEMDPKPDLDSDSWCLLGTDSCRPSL

[14] = molecular target: Serine/threonine-protein kinase WNK2 (Homo sapiens) (UniProt Q9Y3S1); assay: Inhibition of Wnk2 Lys2 labeling site in human A-375 cells at 0.05 uM by KiNativ Profiling analysis relative to control; type: cell-based
[15] = Inhibition of IL-1 induced p38 MAPK phosphorylation level in TAK1 deficient mouse MEF cells at 500 nM incubated for 1 hr followed by IL-1 stimulation by Western blot analysis relative to control; type: functional

Serine/threonine-protein kinase WNK2 (Homo sapiens), sequence (Q9Y3S1 whole entry): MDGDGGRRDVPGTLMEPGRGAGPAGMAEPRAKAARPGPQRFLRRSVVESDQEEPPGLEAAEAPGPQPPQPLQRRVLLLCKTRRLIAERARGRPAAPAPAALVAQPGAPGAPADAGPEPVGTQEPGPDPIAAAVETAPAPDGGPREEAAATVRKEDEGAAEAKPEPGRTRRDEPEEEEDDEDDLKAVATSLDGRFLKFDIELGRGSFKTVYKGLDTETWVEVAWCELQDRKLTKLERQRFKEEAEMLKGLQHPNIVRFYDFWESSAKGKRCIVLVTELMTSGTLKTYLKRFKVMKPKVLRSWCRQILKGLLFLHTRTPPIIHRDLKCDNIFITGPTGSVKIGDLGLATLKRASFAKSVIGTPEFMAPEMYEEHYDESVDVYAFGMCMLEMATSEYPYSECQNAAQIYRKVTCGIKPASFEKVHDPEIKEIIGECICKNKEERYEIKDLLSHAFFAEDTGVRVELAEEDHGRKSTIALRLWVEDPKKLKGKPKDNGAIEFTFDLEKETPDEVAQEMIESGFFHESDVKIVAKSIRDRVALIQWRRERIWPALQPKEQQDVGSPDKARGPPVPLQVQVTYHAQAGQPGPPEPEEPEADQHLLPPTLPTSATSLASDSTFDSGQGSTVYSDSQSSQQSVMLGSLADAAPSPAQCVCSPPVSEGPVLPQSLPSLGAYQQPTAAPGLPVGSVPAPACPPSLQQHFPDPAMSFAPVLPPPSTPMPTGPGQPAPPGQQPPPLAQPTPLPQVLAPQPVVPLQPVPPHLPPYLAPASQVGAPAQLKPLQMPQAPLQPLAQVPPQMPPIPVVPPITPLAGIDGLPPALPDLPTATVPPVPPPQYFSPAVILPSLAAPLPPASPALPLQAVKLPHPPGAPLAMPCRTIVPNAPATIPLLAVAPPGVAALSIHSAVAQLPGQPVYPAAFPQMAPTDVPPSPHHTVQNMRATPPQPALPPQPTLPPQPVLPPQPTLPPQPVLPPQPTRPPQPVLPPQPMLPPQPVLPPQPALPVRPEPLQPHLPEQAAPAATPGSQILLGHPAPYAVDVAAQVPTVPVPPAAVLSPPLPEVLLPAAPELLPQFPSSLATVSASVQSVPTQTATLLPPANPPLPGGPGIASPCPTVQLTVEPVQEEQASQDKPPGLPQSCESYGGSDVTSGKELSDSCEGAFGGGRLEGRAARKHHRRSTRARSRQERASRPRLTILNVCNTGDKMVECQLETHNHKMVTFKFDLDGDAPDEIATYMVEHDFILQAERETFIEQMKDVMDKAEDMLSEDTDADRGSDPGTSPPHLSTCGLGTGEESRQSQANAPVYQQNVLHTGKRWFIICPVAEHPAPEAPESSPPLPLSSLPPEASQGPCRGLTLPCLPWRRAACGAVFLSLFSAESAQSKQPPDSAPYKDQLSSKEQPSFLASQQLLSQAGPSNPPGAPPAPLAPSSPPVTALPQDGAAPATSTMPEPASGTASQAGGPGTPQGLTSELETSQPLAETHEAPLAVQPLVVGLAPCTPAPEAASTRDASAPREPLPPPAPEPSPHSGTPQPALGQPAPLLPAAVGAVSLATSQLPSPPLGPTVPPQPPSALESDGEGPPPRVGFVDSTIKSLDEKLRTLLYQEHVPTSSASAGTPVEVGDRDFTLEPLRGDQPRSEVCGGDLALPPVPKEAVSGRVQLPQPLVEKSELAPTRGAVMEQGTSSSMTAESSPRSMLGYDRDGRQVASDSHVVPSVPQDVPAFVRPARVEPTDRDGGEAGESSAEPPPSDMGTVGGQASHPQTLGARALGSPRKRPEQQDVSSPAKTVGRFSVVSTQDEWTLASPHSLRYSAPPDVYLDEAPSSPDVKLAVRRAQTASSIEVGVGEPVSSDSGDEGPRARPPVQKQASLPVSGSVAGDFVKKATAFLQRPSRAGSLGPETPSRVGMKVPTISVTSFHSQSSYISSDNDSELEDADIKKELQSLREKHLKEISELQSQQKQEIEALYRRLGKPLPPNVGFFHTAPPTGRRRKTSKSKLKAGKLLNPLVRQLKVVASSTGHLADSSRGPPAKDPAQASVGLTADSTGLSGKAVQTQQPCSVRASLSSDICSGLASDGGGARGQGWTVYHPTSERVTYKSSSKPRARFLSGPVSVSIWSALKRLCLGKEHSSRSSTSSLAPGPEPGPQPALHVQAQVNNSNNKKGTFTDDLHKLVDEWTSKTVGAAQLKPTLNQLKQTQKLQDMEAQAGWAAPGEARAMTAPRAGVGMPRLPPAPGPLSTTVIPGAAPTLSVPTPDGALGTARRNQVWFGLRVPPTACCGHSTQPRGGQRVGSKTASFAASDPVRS
RAC-gamma serine/threonine-protein kinase (Homo sapiens), sequence (Q9Y243 whole entry): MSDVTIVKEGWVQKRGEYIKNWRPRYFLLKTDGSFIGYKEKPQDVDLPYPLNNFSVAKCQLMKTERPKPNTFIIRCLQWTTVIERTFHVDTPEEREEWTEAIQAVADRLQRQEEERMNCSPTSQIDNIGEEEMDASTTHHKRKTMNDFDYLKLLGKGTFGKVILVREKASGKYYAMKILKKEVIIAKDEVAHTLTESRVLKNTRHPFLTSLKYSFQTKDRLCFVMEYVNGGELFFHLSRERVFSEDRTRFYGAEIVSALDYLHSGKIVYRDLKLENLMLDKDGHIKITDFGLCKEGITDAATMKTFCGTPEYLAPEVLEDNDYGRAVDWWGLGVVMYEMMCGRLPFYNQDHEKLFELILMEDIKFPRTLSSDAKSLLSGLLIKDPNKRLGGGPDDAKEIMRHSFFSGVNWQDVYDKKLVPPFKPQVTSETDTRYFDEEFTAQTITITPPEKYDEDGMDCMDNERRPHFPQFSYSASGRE
Mitogen-activated protein kinase 8, sequence (P45983 whole entry): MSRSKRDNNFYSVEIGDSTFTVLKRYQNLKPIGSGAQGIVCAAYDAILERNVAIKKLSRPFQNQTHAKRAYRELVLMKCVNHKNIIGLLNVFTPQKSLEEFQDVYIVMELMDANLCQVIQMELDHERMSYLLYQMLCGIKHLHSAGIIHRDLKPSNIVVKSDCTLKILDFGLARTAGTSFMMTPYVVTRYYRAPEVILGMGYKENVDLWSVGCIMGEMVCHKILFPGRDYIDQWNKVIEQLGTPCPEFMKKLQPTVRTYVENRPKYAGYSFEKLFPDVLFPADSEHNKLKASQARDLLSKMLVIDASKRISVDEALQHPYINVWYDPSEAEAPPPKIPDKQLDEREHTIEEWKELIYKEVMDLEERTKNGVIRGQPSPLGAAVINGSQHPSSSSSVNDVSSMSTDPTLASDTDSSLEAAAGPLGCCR
Dual specificity mitogen-activated protein kinase kinase 2 (Homo sapiens), sequence (P36507 whole entry): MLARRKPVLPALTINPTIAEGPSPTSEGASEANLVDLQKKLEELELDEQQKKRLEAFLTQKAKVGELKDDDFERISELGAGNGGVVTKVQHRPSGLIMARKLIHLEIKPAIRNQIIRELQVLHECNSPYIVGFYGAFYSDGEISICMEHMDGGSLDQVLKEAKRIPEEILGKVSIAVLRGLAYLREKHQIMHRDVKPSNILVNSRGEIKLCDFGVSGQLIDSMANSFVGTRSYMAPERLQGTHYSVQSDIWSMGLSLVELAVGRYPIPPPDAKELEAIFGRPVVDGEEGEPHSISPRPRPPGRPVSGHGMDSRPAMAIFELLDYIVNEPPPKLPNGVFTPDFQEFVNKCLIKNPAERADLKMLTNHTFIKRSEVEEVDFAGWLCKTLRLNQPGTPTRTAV
Tyrosine-protein kinase Lyn, sequence (P07948 whole entry): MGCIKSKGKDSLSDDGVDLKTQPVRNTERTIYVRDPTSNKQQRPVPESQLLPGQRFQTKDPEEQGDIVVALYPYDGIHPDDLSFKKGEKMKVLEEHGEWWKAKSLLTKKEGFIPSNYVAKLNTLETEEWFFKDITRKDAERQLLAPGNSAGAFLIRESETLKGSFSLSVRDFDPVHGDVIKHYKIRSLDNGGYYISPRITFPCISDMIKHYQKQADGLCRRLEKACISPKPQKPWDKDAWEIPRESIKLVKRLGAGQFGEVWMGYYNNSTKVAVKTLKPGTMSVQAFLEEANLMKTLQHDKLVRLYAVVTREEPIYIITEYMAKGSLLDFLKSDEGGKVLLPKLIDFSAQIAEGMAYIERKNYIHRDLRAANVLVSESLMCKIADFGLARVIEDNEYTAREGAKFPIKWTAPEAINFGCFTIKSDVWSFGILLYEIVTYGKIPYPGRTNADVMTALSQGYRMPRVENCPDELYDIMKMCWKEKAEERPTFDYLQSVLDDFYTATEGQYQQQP
Calcium/calmodulin-dependent protein kinase type 1 (Homo sapiens), sequence (Q14012 whole entry, looked up): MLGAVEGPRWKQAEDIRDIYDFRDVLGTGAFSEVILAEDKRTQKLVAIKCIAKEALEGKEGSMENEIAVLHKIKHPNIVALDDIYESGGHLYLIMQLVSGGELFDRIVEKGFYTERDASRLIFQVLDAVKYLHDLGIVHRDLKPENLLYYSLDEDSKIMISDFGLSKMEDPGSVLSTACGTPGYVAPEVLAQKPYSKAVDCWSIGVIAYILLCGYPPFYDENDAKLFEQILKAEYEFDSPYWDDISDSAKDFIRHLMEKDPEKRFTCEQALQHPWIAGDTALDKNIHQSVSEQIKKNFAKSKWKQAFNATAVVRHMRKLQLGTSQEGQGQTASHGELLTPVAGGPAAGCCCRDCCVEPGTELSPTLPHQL
Serine/threonine-protein kinase Nek7 (Homo sapiens), sequence (Q8TDX7 whole entry, looked up): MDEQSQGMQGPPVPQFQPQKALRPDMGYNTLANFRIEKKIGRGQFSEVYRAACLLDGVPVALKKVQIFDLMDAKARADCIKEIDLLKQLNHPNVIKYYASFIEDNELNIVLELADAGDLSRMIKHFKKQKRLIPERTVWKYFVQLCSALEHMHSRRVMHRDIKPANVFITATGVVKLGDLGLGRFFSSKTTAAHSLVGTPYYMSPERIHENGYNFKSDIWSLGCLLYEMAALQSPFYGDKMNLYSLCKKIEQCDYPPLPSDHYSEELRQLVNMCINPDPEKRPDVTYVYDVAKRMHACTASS

Compound | inhibition [1] [%] | t1/2 [2] [h] | inhibition [3] [%] | inhibition [4] [%] | AUClast [5] [ng·h/mL] | IC50 [6] [nM] | inhibition [7] [%] | inhibition [8] [%] | inhibition [9] [%] | inhibition at 0.05 µM [10] [%] | inhibition [11] [%] | inhibition [12] [%] | inhibition [13] [%] | inhibition [14] [%] | inhibition at 0.5 µM [15] [%]
CCN1CCN(Cc2ccc(NC(=O)c3ccc(C)c(/C=C/c4cnc5[nH]ccc5c4OC)c3)cc2C(F)(F)F)CC1 | 16.9 | 4.66 | 52.7 | 21.5 | 295 | 29.5 | -1.8 | 25.1 | 12.8 | 29.4 | 4.4 | 40.6 | 0.1 | 7.1 | 
CCN1CCN(Cc2ccc(NC(=O)c3ccc(C)c(Oc4ccnc5[nH]ccc45)c3)cc2C(F)(F)F)CC1 | 18 | 2.03 | > 94 | 34.9 | 1369 | 12.9 | 0.3 | -1.8 | 14.8 | 14.9 | -3.5 | 73.7 | -1.2 | -3.5 | 
CNc1cc(Oc2cc(C(=O)Nc3cc(-n4cnc(C)c4)cc(C(F)(F)F)c3)ccc2C)ncn1 |  |  |  |  |  |  |  |  |  |  |  |  |  |  | 100
CNc1cc(Oc2cc(C(=O)Nc3cc(N4CCN(C)CC4)cc(C(F)(F)F)c3)ccc2C)ncn1 |  |  |  |  |  |  |  |  |  |  |  |  |  |  | 100
